Screens deposited in PubChem BioAssay by several laboratories.
hiPSC survival = enhancers of single-cell hiPSC survival, primary screen, ATPlite luminescence; 100% = ROCK inhibitor wells, 0% = DMSO; survival enhancement, % at 20 µM; 0.044% of 360,000 active; AID 602274, 2012; in the data active = survival enhancement above about 18%;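 note: cells exposed to compounds for 16 hours before the ATP read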
CRFR2-BP antag = antagonists of CRF-BP/CRF-R2 complex, primary screen, cell-based, HEK293, calcium dye fluorescence, uHTS. CRF-induced calcium fluorescence. AID 588475, 2011. inhibition, % at 11.8 µM. 0.59% of 350,000 active;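 active = inhibition of the ligand-induced calcium signal above about 50% at the single tested concentration, limit read from the data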
UCH37 DUB inh = inhibitors of human UCH37 deubiquitinase, primary screen, biochemical, Ub-AMC cleavage, fluorescence. AID 588478, 2011. inhibition, % (concentration not given with the values). Ubiquitin carboxyl-terminal hydrolase isozyme L5 (Homo sapiens), Q9Y5K5. 0.33% of 330,000 active. purified proteasome/UCH37;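 active = mean inhibition over replicate wells above about 20%, limit read from the data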;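 note: 0% = compound-free wells with enzyme and 100% = wells lacking proteasome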
Target sequence (Q9Y5K5 whole entry, looked up): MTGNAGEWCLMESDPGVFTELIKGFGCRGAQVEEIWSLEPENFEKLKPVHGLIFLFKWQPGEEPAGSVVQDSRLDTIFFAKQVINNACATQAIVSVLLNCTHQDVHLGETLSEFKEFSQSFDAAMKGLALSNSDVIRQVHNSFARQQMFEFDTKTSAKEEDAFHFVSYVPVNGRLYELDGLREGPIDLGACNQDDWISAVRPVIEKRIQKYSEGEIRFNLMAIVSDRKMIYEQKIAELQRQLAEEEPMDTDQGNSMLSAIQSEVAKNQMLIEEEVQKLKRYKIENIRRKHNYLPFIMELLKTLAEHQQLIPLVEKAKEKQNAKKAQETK
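assay system = human UCH37 enzyme supplied as purified proteasome complex | amount = proteasome at 0.15 nM in the dispensed enzyme solution | schedule = 30 min compound-proteasome preincubation then 25 min substrate reaction, room temperature | measured by = fluorescence, ex 355 nm, em 460 nm | benchmarks = no-proteasome wells (full inhibition) and compound-free wells (no inhibition)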
CRFR2-BP ag = agonists of CRF-BP/CRF-R2 complex, primary screen, cell-based, HEK293, calcium dye fluorescence, uHTS; activation, % at 13.2 µM; AID 588473, 2011; calcium dye fluorescence (FLIPR); percent of saturating CRF peptide response; 0.46% of 350,000 active;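 active = activation of at least 50%, plus an integration ratio under a set limit after plate pattern correction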;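 note: plate controls were neutral control wells without compound for no effect and CRF at EC100 for full effect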
Cardio protect = cardioprotection against H2O2-induced cell death, primary screen, uHTS, H9c2 cells, ATPLite luminescence. H9c2 cardiomyocytes, H2O2 injury protection, 2 h. protection from H2O2 cell death, % at 20 µM. 0.63% of 360,000 active. AID 588492, 2011;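 active = compounds giving at least 50% protection of heart cells from peroxide-induced death in the single-dose screen, raw or plate-pattern-corrected value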;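 note: 0% = DMSO wells with peroxide and 100% = DMSO wells without peroxide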
beta cell repl = inducers of MIN6 beta-cell proliferation, primary screen, ATP luminescence, uHTS; MIN6 cells proliferation, ATPlite luminescence, 48 h; cells starved in 0.2% serum; 100% = growth in 10% serum; proliferation, % at 10 µM; 0.29% of 330,000 active;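 active = compounds whose signal lies at least 3.5 SD above the mean of all wells on their plate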;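 note: 0% = DMSO-treated cells in low-serum medium and 100% = 10% serum control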
Numbers without * were called inactive. The list is not random: actives were taken first. Their share in the collection is about 2.1%.

Screening O=C(CSc1nc2ccccc2o1)N/N=C/c1ccc(O)c(O)c1 returned hiPSC survival -0.5, CRFR2-BP antag -5.0, CRFR2-BP ag 2.6, Cardio protect 66.9* and beta cell repl -2.0.
`O=C(OCc1c(F)cccc1Cl)c1cc([N+](=O)[O-])ccc1N1CCOCC1` gave hiPSC survival -0.4, CRFR2-BP antag -2.7, UCH37 DUB inh 3.5, CRFR2-BP ag -1.1, Cardio protect -7.1 and beta cell repl 1.1.
Screening N#CCCN(C(=O)CSc1nc2ccccc2c(=O)[nH]1)c1ccc(F)cc1 returned hiPSC survival -0.4, CRFR2-BP antag 4.0, UCH37 DUB inh 0.0, CRFR2-BP ag -2.9, Cardio protect 48.1 and beta cell repl -0.3.
`CCN(c1ccccc1)c1nc(C#N)nc(N(CC)c2ccccc2)n1` gave hiPSC survival 2.5, CRFR2-BP antag 82.7*, UCH37 DUB inh 1.7, CRFR2-BP ag 1.0, Cardio protect -14.7 and beta cell repl -5.5.
Screening COc1cc(/C=C(\C#N)c2nc3ccccc3o2)ccc1O returned hiPSC survival -0.5, CRFR2-BP antag -96.6, UCH37 DUB inh 8.3, CRFR2-BP ag 155.4*, Cardio protect -4.5 and beta cell repl -4.9.
Screening CCCNc1nc(-c2ccccc2)c(C(=O)OCC)cc1C#N returned hiPSC survival 2.5, CRFR2-BP antag -3.2, UCH37 DUB inh -34.5, CRFR2-BP ag 3.7, Cardio protect -1.1 and beta cell repl -4.2.
Screening CC(=NNC(=O)c1cc2ccccc2cc1O)C1C(=O)c2ccccc2C1=O returned UCH37 DUB inh 16.3.
Screening CC(Cc1ccccc1)=NNC(=O)CNC(=O)Cc1ccc(Cl)cc1 returned UCH37 DUB inh 8.3.
Screening COc1cccc(C(c2nnnn2Cc2ccccc2)N2CCN(C3CCCC3)CC2)c1OC (stereo unspecified) returned hiPSC survival 5.5, CRFR2-BP antag -3.1, UCH37 DUB inh 0.7, CRFR2-BP ag -0.8, Cardio protect 95.1* and beta cell repl -3.4.
CN(C)N=Cc1ccc(P(c2ccc(C=NN(C)C)o2)c2ccc(C=NN(C)C)o2)o1 was read as UCH37 DUB inh 5.6.
Screening O=c1nc(NN=Cc2ccco2)cn[nH]1 returned UCH37 DUB inh 4.1.
`O=C(COC(=O)Cn1[nH]c(=O)c2ccccc2c1=O)NNC(=O)c1ccccc1` gave hiPSC survival -0.1, CRFR2-BP antag -15.8, UCH37 DUB inh 1.8, CRFR2-BP ag 3.6, Cardio protect 92.6* and beta cell repl 3.9.
`COc1ccccc1C1C(C(=O)c2sc(C)nc2C)=C(O)C(=O)N1CCN1CCOCC1` (stereo unspecified) gave hiPSC survival -0.7, CRFR2-BP antag 94.3*, UCH37 DUB inh 8.8, CRFR2-BP ag -1.6, Cardio protect -1.7 and beta cell repl -2.4.
Nc1cccc2c1C(=O)N(Cc1cccc(Cl)c1)C2=O was read as hiPSC survival -0.4, CRFR2-BP antag -18.5, UCH37 DUB inh -95.5, CRFR2-BP ag 7.0, Cardio protect -1.9 and beta cell repl -2.1.
For Cc1ccc(C(=O)N/N=C\c2ccc(-c3ccc(Cl)cc3)o2)cn1 the results were hiPSC survival -0.1, CRFR2-BP antag -9.5, CRFR2-BP ag -3.0, Cardio protect 59.9* and beta cell repl -2.1.
Screening COc1ccc(N(CC(=O)NCCSc2ccccc2)S(=O)(=O)c2ccccc2)c(OC)c1 returned hiPSC survival 1.1, CRFR2-BP antag 17.9, UCH37 DUB inh 3.5, CRFR2-BP ag 9.8, Cardio protect 55.5* and beta cell repl -3.6.
For O=C(NN=Cc1sc(N2CCOCC2)nc1-c1ccccc1)c1ccccc1Cl the results were UCH37 DUB inh -23.0.
`CCOc1ccc(/C=C/C(=O)c2cc(Br)ccc(=O)c2O)cc1` gave hiPSC survival 0.1, CRFR2-BP antag -25.7, UCH37 DUB inh 5.6, CRFR2-BP ag 5.1 and Cardio protect 53.1*.
`CCCN1C(=O)/C(=C/C=C2\N(CC)c3ccccc3C2(C)C)SC1=S` gave hiPSC survival -2.2, CRFR2-BP antag -211.7, UCH37 DUB inh 8.9, CRFR2-BP ag 169.5*, Cardio protect -4.8 and beta cell repl -5.7.
